# Results published in ChEMBL document CHEMBL1133641, “A new class of potential chloroquine-resistance reversal agents for Plasmodia: syntheses and biological evaluation of 1-(3'-diethylaminopropyl)-3-(substituted phenylmethylene)pyrrolidines” (2000).
# The source made the active and inactive calls. No cut-off for these calls is given here.
# How the values were obtained:
# [1] = test system: Plasmodium yoelii nigeriensis; assay: In Vitro inhibition of Heme Oxygenase in Cell-free parasite Plasmodium yoelii at concentration 10 uM; type: functional
# In short: (§1)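 Heme oxygenase activity was measured as bilirubin formation in a post-mitochondrial fraction. The parasite enzyme came from cell-free P. yoelii, isolated from infected blood by density gradient centrifugation and saponin lysis. The host enzyme came from infected liver. Compounds were tested at 10–100 µM and preincubated for 10 min before the reaction was started.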
# [2] = test system: Plasmodium yoelii nigeriensis; assay: In Vitro inhibition of Heme Oxygenase in Cell-free parasite Plasmodium yoelii at concentration 50 uM; type: functional; in short: as §1
# [3] = target: T1, Glutathione S-transferase (Plasmodium yoelii yoelii) (UniProt Q7REH6); assay: Inhibition of Glutathione S-transferase in Plasmodium yoelii nigeriensis isolated from infected mice (Mus musculus) (oral); conditions: concentration not given here
# T1 sequence (whole entry): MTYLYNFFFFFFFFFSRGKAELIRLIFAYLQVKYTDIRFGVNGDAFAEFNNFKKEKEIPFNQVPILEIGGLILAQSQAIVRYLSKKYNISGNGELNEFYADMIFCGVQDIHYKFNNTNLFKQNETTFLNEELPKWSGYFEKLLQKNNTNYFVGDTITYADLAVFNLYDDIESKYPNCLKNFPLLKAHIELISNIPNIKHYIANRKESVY
# In short: (§2)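 Swiss albino mice carried P. yoelii nigeriensis tolerant to CQ up to 120 mg/kg. They received compound orally at 15 mg/kg body wt for 5 days. Parasites were then isolated from blood by density gradient centrifugation and saponin lysis, and enzyme inhibition was measured as percent inhibition.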
# [4] = test system: Plasmodium yoelii nigeriensis; assay: In Vitro inhibition of Heme Oxygenase in Cell-free parasite Plasmodium yoelii at concentration 50 uM;NI denotes nil inhibition; type: functional; in short: as §1
# [5] = test system: Plasmodium yoelii nigeriensis; assay: In Vitro inhibition of Heme Oxygenase in Cell-free parasite Plasmodium yoelii at concentration 100 uM; type: functional; in short: as §1
# [6] = test system: Plasmodium yoelii nigeriensis; assay: In Vitro inhibition of Heme Oxygenase in Cell-free parasite Plasmodium yoelii at concentration 100 uM;NI denotes nil inhibition; type: functional; in short: as §1
# [7] = test system: Plasmodium yoelii nigeriensis; assay: Inhibition of heme oxygenase in Plasmodium yoelii nigeriensis isolated from infected mice (Mus musculus) (oral); type: functional; in short: as §2
# [8] = test system: Plasmodium yoelii nigeriensis; assay: In Vitro inhibition of Heme Oxygenase in Cell-free parasite Plasmodium yoelii at concentration 10 uM;NI denotes nil inhibition; type: functional; in short: as §1
# [9] = species on record: Mus musculus; assay: In Vitro inhibition of Heme Oxygenase in Plasmodium yoelii (host) at concentration 10 uM; type: functional; in short: as §1
# [10] = target: T1, Glutathione S-transferase (Plasmodium yoelii yoelii); assay: Inhibition of Glutathione S-transferase in Plasmodium yoelii nigeriensis isolated from infected mice (Mus musculus) (oral); NI denotes nil inhibition; in short: as §2
# [11] = species on record: Mus musculus; assay: In Vitro inhibition of Heme Oxygenase in Plasmodium yoelii (host) at concentration 100 uM; type: functional
# In short: (§3)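 In vitro heme oxygenase, cell-free: post-mitochondrial fractions of P. yoelii parasites and of infected host liver. Test compounds at 10-100 µM were preincubated 10 min in the assay system before the enzyme reaction started. Activity was followed as bilirubin formation and expressed as % inhibition.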
# [12] = species on record: Mus musculus; assay: In Vitro inhibition of Heme Oxygenase in Plasmodium yoelii (host) at concentration 50 uM; type: functional; in short: as §3
# [13] = test system: Plasmodium yoelii nigeriensis; assay: Inhibition of heme oxygenase in Plasmodium yoelii nigeriensis isolated from infected mice (Mus musculus) (oral); NI denotes no inhibition; type: functional, organism-based; in short: as §2
# [14] = test system: Plasmodium yoelii nigeriensis; assay: In Vitro evaluation on percentage inhibition in Heme Oxygenase at concentration 100(uM) of Cell-free parasite Plasmodium yoelii; type: functional; in short: as §1
# [15] = In Vitro evaluation on percentage inhibition in Heme Oxygenase at concentration 50(uM) of infected host; in short: as §1
# [16] = In Vitro evaluation on percentage inhibition in Heme Oxygenase at concentration 100 (uM) of infected host; in short: as §1
# [17] = In Vitro evaluation on percentage inhibition in Heme Oxygenase at concentration 10 (uM)of infected host; in short: as §1
# [18] = test system: Plasmodium yoelii nigeriensis; assay: In Vitro inhibition of Heme Oxygenase in Cell-free parasite Plasmodium yoelii at concentration 50 uM; NI denotes nil inhibition; type: functional; in short: as §1
# [19] = test system: Plasmodium yoelii nigeriensis; assay: Inhibition of heme oxygenase in Plasmodium yoelii nigeriensis isolated from infected mice (Mus musculus) (oral); NI denotes nil inhibition; type: functional, organism-based; in short: as §2
Structure (SMILES),inhibition [1] [%],inhibition [2] [%],inhibition [3] [%],NI [4],inhibition [5] [%],NI [6],Inhibition [7] [%],NI [8],inhibition [9] [%],NI [10],inhibition [11] [%],inhibition [12] [%],NI [13],inhibition [14] [%],inhibition [15] [%],inhibition [16] [%],inhibition [17] [%],NI [18],NI [19]
CCN(CC)CCCN1CC/C(=C\c2ccc(OC)c(OC)c2)C1,100,100,80,No inhibition,100,No inhibition,100,No inhibition,,,,,,,,,,,
CCN(CC)CCCN1CC/C(=C\c2ccc(OCc3ccccc3)cc2)C1,28,37,,,64,,,,24,No inhibition,69,63,inactive,,,,,,
COc1ccc([C@@H]2Sc3ccccc3N(CCN(C)C)C(=O)[C@@H]2OC(C)=O)cc1,,12.5,,,,,,,,,,,,29,41,84,,,
CCN(CC)CCCN1CC/C(=C\c2ccccc2)C1,52,64,,,82,,,,,No inhibition,,,inactive,,65,65,10,,
CCN(CC)CCCN1CC/C(=C\c2ccc3c(c2)OCO3)C1,100,100,10,,100,No inhibition,,No inhibition,,,,,,,,,,No inhibition,No inhibition
